In ChEMBL document CHEMBL1134521, “Characterization of melanocortin NDP-MSH agonist peptide fragments at the mouse central and peripheral melanocortin receptors” (J Med Chem, 2001):
Where a SMILES comes first, the peptide text is derived from it. [ ]: non-standard residue; d: D form.

Experiments:
Melanocortin receptor 4 = Melanocortin receptor 4 (Mus musculus, UniProt P56450); assay: Functional activity at the mouse melanocortin 4 receptor
Outline: (§1)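 HEK-293 cells stably expressing the mouse receptor (calcium phosphate transfection, G418 1 mg/mL), transfected with CRE/β-galactosidase reporter. Lysates read at OD405 with ONPG at 37 °C, normalized to protein and forskolin (10^-4 M) response. EC50 from curve fit, at least three independent experiments.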

Melanocortin receptor 5 [1] = target: T1, Melanocortin receptor 5 (Mus musculus, UniProt P41149); assay: Functional activity at the mouse melanocortin 5 receptor; outline: as §1
T1 sequence (P41149 whole entry): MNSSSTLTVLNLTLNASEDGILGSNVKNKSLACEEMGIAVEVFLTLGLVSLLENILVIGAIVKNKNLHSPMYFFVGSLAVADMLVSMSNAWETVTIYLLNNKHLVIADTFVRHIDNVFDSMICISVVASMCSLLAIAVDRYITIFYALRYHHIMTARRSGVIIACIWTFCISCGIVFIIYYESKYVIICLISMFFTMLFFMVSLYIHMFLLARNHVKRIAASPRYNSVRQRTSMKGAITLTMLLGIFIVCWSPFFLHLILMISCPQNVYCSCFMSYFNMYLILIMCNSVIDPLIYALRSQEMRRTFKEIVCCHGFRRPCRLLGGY

Melanocortin receptor 3 [2] = target: T2, Melanocortin receptor 3 (Mus musculus, UniProt P33033); assay: Functional activity at the mouse melanocortin 3 receptor; outline: as §1
T2 sequence (P33033 whole entry): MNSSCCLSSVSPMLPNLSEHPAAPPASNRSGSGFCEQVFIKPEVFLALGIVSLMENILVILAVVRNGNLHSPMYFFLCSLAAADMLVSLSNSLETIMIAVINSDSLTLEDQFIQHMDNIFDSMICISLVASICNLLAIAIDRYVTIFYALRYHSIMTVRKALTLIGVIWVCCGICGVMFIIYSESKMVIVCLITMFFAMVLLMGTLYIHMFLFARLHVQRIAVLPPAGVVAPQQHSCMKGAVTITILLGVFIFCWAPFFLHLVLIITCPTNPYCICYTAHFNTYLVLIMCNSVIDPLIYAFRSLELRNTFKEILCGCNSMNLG

[3] = target: T3, Melanocyte-stimulating hormone receptor (Mus musculus, UniProt Q01727); assay: Functional activity at the mouse melanocortin 1 receptor; outline: as §1
T3 sequence (Q01727 whole entry): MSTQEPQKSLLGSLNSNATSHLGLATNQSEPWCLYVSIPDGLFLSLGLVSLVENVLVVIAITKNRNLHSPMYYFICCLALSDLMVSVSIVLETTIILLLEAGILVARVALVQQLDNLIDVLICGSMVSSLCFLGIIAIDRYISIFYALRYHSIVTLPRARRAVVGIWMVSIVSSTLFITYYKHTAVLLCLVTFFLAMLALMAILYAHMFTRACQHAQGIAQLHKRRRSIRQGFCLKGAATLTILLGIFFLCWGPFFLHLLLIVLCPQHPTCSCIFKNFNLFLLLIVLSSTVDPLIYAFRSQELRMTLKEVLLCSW

Melanocortin receptor 3 [4] = target: T2, Melanocortin receptor 3; assay: Functional activity at the mouse melanocortin 3 receptor at 100 uM; Slight agonist
Melanocortin receptor 5 [5] = target: T1, Melanocortin receptor 5; assay: Functional activity at the mouse melanocortin 5 receptor at 100 uM; Slight agonist
[6] = target: T3, Melanocyte-stimulating hormone receptor; assay: Functional activity at the mouse melanocortin 1 receptor at 100 uM; Slight agonist

Melanocortin receptor 4, sequence (P56450 whole entry): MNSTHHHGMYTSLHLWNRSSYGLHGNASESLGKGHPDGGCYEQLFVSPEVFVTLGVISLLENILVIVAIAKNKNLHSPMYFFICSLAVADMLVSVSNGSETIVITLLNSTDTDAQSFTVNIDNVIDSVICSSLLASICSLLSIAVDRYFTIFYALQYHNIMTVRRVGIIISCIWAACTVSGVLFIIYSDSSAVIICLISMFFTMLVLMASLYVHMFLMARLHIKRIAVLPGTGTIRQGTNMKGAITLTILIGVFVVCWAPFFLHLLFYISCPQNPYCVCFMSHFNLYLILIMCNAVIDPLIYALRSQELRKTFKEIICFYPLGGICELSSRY

EC50 (Melanocortin receptor 4) [nM] | EC50 (Melanocortin receptor 5 [1]) [nM] | EC50 (Melanocortin receptor 3 [2]) [nM] | EC50 [3] [nM] | EC50 (Melanocortin receptor 3 [4]) | EC50 (Melanocortin receptor 5 [5]) | EC50 [6] | SMILES
2110 | 103 | – | – | – | – | – | CC(=O)N[C@@H](Cc1c[nH]cn1)C(=O)N[C@@H](Cc1ccccc1)C(=O)N[C@@H](CCCN=C(N)N)C(=O)N[C@@H](Cc1c[nH]c2ccccc12)C(N)=O
0.45 | 0.17 | 6.82 | 0.49 | – | – | – | CC(=O)N[C@@H](Cc1c[nH]cn1)C(=O)N[C@H](Cc1ccccc1)C(=O)N[C@@H](CCCN=C(N)N)C(=O)N[C@@H](Cc1c[nH]c2ccccc12)C(=O)NCC(=O)N[C@@H](CCCCN)C(=O)N1CCC[C@H]1C(=O)N[C@H](C(N)=O)C(C)C
0.44 | 0.46 | 0.16 | 0.018 | – | – | – | CCCC[C@H](NC(=O)[C@H](CO)NC(=O)[C@H](Cc1ccc(O)cc1)NC(=O)[C@H](CO)NC(C)=O)C(=O)N[C@@H](CCC(=O)O)C(=O)N[C@@H](Cc1c[nH]cn1)C(=O)N[C@H](Cc1ccccc1)C(=O)N[C@@H](CCCN=C(N)N)C(=O)N[C@@H](Cc1c[nH]c2ccccc12)C(=O)NCC(=O)N[C@@H](CCCCN)C(N)=O
2320 | 1660 | – | 4540 | Partial agonist | – | – | CC(=O)N[C@H](Cc1ccccc1)C(=O)N[C@@H](CCCN=C(N)N)C(=O)N[C@@H](Cc1c[nH]c2ccccc12)C(N)=O (Ac-[dF]-Arg-Trp-NH2)
4.31 | 0.42 | 15.2 | 8.94 | – | – | – | CC(=O)N[C@@H](CCC(=O)O)C(=O)N[C@@H](Cc1c[nH]cn1)C(=O)N[C@H](Cc1ccccc1)C(=O)N[C@@H](CCCN=C(N)N)C(=O)N[C@@H](Cc1c[nH]c2ccccc12)C(N)=O
0.32 | 0.46 | 0.11 | 0.021 | – | – | – | CCCC[C@H](NC(C)=O)C(=O)N[C@@H](CCC(=O)O)C(=O)N[C@@H](Cc1cnc[nH]1)C(=O)N[C@H](Cc1ccccc1)C(=O)N[C@@H](CCCNC(=N)N)C(=O)N[C@@H](Cc1c[nH]c2ccccc12)C(=O)NCC(=O)N[C@@H](CCCCN)C(=O)N1CCC[C@H]1C(=O)N[C@H](C(N)=O)C(C)C
0.45 | 0.39 | 0.26 | 0.034 | – | – | – | CCCC[C@H](NC(C)=O)C(=O)N[C@@H](CCC(=O)O)C(=O)N[C@@H](Cc1c[nH]cn1)C(=O)N[C@H](Cc1ccccc1)C(=O)N[C@@H](CCCN=C(N)N)C(=O)N[C@@H](Cc1c[nH]c2ccccc12)C(N)=O
0.78 | 0.53 | 0.29 | 0.036 | – | – | – | CCCC[C@H](NC(=O)[C@H](CO)NC(=O)[C@H](Cc1ccc(O)cc1)NC(=O)[C@H](CO)NC(C)=O)C(=O)N[C@@H](CCC(=O)O)C(=O)N[C@@H](Cc1cnc[nH]1)C(=O)N[C@H](Cc1ccccc1)C(=O)N[C@@H](CCCNC(=N)N)C(=O)N[C@@H](Cc1c[nH]c2ccccc12)C(N)=O
154 | 61.3 | – | – | – | – | – | CC(=O)N[C@@H](Cc1cnc[nH]1)C(=O)N[C@H](Cc1ccccc1)C(=O)N[C@@H](CCCNC(=N)N)C(=O)N[C@H](Cc1c[nH]c2ccccc12)C(N)=O
> 100000 | – | > 100000 | 5870 | – | – | – | CC(=O)N[C@@H](Cc1ccccc1)C(=O)N[C@@H](CCCNC(=N)N)C(=O)N[C@@H](Cc1c[nH]c2ccccc12)C(N)=O (Ac-Phe-Arg-Trp-NH2)
– | – | – | – | – | Partial agonist | – | CC(=O)N[C@@H](Cc1ccccc1)C(=O)N[C@@H](CCCN=C(N)N)C(=O)N[C@@H](Cc1c[nH]c2ccccc12)C(N)=O (Ac-Phe-Arg-Trp-NH2)
6620 | 317 | – | – | – | – | – | CC(=O)N[C@@H](Cc1c[nH]cn1)C(=O)N[C@@H](Cc1ccccc1)C(=O)N[C@@H](CCCN=C(N)N)C(=O)N[C@H](Cc1c[nH]c2ccccc12)C(N)=O
10.2 | 3.46 | – | – | – | – | – | CC(=O)N[C@@H](Cc1cnc[nH]1)C(=O)N[C@H](Cc1ccccc1)C(=O)N[C@@H](CCCN=C(N)N)C(=O)N[C@@H](Cc1c[nH]c2ccccc12)C(N)=O
0.94 | 0.59 | 0.39 | 0.045 | – | – | – | CCCC[C@H](NC(C)=O)C(=O)N[C@@H](CCC(=O)O)C(=O)N[C@@H](Cc1c[nH]cn1)C(=O)N[C@H](Cc1ccccc1)C(=O)N[C@@H](CCCN=C(N)N)C(=O)N[C@@H](Cc1c[nH]c2ccccc12)C(=O)NCC(N)=O
11200 | 6880 | > 100000 | – | – | – | Partial agonist | CC(=O)N[C@H](Cc1ccccc1)C(=O)N[C@@H](CCCN=C(N)N)C(=O)N[C@H](Cc1c[nH]c2ccccc12)C(N)=O
